Test results published in article PMC5008178 (Molecular Microbiology, 2015).
Where two headings read alike, the source gives them in different places. One block for each compound: values may come before it.

Legend:
Tar = Tar (Escherichia coli, UniProt P07017); experiment: FRET response in receptorless cells expressing Tar as sole receptor; type: cell-based; settings: Tar-only cells; for response mediated by Tar, in words: sub-millimolar range
Outline: (§1)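 Receptorless E. coli VS181 [Δ(cheY cheZ) Δ(tar tsr tap trg aer)] carries the CheY‑YFP/CheZ‑CFP pair (pVS88) and a plasmid with the single receptor. Cells are grown in TB at 34°C, 275 r.p.m., with inducers, and harvested at OD600 0.6. Buffer‑adapted cells get step addition and then removal of amino acid. YFP/CFP ratio (kinase activity) is read by fluorescence microscopy.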

Tsr = Tsr (Escherichia coli, UniProt P02942); experiment: FRET response in receptorless cells expressing Tsr as sole receptor; type: cell-based; settings: for response mediated by Tsr, in words: Tsr-only cells, sub-millimolar range
Outline: as §1

[1] = tested on: chemotaxis pathway in B. subtilis; experiment: microbe, parasite or virus in culture; type: cell-based, Bacillus subtilis; settings: for EC50: read-out: EC50 of attractant FRET response
[2] = tested on: chemotaxis pathway in E. coli; experiment: microbe, parasite or virus in culture; type: cell-based, Escherichia coli; settings: for EC50: Escherichia coli; for repellent response in wild type, in words: wild-type E. coli cells, tested up to 1 mM where no response
E. coli = experiment: Growth inhibition by individual amino acids in M9 glucose medium; type: cell-based, Escherichia coli; settings: 1 mM amino acid, M9 minimal glucose medium, culture density after 8 h
Outline: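 Cells grown in modified M9 (47 mM Na2HPO4, 22 mM KH2PO4, 8 mM NaCl, 2 mM MgSO4, 100 μM CaCl2) with glucose as carbon source. A single L‑amino acid (1 mM final) was added at the start; 37°C, 120 r.p.m. OD600 read after 8 h and normalised to a control culture without added amino acid.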

[3] = read-out: EC50 of attractant FRET response
[4] = read-out: EC50 of repellent response

Tsr, sequence (P02942 whole entry): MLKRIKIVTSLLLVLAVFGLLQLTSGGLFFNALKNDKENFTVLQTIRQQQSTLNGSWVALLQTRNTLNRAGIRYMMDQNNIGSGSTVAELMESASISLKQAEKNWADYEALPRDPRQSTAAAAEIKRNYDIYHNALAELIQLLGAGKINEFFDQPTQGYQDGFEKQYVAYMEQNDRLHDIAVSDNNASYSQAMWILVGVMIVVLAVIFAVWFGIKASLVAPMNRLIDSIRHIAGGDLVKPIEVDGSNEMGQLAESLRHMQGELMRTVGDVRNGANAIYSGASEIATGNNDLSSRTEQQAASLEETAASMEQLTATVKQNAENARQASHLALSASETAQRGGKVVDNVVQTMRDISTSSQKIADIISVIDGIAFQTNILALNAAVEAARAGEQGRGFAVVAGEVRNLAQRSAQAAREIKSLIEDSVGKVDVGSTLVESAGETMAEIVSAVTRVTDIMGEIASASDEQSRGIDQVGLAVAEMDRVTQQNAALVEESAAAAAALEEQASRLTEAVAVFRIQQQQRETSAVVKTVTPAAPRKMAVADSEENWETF
Tsr, sequence (P0A964 whole entry partner): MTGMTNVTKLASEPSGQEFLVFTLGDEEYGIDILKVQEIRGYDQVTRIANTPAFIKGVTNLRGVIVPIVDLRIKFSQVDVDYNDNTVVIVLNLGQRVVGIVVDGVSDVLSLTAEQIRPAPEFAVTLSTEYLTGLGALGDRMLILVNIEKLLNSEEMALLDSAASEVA
Tsr, sequence (P07363 whole entry partner): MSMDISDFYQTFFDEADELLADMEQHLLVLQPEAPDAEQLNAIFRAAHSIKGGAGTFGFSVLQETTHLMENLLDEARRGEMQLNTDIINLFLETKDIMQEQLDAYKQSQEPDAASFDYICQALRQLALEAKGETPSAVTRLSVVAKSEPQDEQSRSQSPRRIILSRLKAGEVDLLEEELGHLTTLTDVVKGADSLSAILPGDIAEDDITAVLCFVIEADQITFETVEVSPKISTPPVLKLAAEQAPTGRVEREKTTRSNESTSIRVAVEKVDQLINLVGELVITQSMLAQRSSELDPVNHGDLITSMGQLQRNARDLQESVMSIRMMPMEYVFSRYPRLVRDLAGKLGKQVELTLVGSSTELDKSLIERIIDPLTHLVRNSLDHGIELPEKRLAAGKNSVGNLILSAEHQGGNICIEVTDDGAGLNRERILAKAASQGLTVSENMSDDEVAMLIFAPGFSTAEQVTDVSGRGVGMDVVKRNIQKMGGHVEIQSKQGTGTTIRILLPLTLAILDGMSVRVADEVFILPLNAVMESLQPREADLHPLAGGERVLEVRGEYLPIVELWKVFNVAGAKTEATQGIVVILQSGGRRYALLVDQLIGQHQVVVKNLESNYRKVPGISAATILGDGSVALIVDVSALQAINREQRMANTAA
Tar, sequence (P07017 whole entry): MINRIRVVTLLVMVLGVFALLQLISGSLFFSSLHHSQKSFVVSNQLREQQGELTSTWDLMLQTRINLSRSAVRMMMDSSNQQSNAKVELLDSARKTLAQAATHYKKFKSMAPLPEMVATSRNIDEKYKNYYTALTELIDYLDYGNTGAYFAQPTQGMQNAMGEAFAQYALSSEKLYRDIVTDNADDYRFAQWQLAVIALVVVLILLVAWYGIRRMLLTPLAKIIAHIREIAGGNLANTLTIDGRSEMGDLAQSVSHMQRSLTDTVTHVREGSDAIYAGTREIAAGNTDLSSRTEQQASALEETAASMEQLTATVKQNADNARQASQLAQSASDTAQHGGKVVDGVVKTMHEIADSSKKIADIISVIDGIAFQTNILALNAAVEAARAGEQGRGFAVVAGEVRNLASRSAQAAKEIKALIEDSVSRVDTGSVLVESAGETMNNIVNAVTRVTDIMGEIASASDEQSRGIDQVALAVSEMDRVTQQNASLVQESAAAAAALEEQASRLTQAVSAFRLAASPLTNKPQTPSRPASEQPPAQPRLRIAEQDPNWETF
Tar, sequence (P0A964 whole entry partner): as the sequence (P0A964 whole entry partner) above
Tar, sequence (P07363 whole entry partner): as the sequence (P07363 whole entry partner) above

Structure (SMILES): NC(=O)C[C@H](N)C(=O)O [Aparagine, Asparagine]
response mediated by Tar, in words (Tar): attractant responses
response mediated by Tsr, in words (Tsr): attractant responses
EC50 ([1]; Bacillus subtilis): < 1 µM

Structure (SMILES): N=C(N)NCCC[C@H](N)C(=O)O [Arginine]
FRET response in words ([1]; B. subtilis): did not elicit clear responses

Structure (SMILES): NC(=O)CC[C@H](N)C(=O)O [Glutamine]
repellent response in wild type, in words [2]: no obvious repellent response
repellent response in Tsr-only cells, in words (Tsr): weak repellent responses

Structure (SMILES): N[C@@H](Cc1c[nH]cn1)C(=O)O [Histidine]
repellent response in wild type, in words [2]: no obvious repellent response
repellent response in Tsr-only cells, in words (Tsr): weak repellent responses
FRET response in words ([1]; B. subtilis): lesser maximal activation

Structure (SMILES): CC[C@H](C)[C@H](N)C(=O)O [Isoleucine]
EC50 [2, 4]: 100 to 3000 µM
repellent response in wild type, in words [2]: clear repellent responses

Structure (SMILES): NCCCC[C@H](N)C(=O)O [Lysine]
FRET response in words ([1]; B. subtilis): did not elicit clear responses

Structure (SMILES): CSCC[C@H](N)C(=O)O [Methionine]
attractant response in words [2]: weak attractant responses
response mediated by Tar, in words (Tar): attractant responses

Structure (SMILES): N[C@@H](Cc1ccccc1)C(=O)O [Phenyalanine, phenylalanine]
repellent response in wild type, in words [2]: no obvious repellent response
repellent response in Tsr-only cells, in words (Tsr): weak repellent responses

Structure (SMILES): O=C(O)[C@@H]1CCCN1 [Proline]
EC50 ([1]; Bacillus subtilis): < 1 µM

Structure (SMILES): C[C@@H](O)[C@H](N)C(=O)O [Threonine]
attractant response in words ([2]; wild-type E. coli, millimolar concentrations): weak attractant responses

Structure (SMILES): N[C@@H](Cc1c[nH]c2ccccc12)C(=O)O [Tryptophan]
EC50 [2, 4]: 100 to 3000 µM
repellent response in wild type, in words [2]: clear repellent responses
FRET response in words ([1]; B. subtilis): lesser maximal activation

Structure (SMILES): N[C@@H](Cc1ccc(O)cc1)C(=O)O [Tyrosine]
FRET response in words ([1]; B. subtilis): lesser maximal activation

Structure (SMILES): CC(C)[C@H](N)C(=O)O [Valine]
EC50 [2, 4]: 100 to 3000 µM
repellent response in wild type, in words [2]: clear repellent responses
growth inhibition (E. coli): significant growth inhibition

Now from value to compound, other results behind:

response mediated by Tar, in words (Tar): attractant responses
response mediated by Tsr, in words (Tsr): attractant responses
Structure (SMILES): C[C@H](N)C(=O)O [Alanine]

EC50 [2, 3]: < 10 µM
response mediated by Tar, in words (Tar): attractant responses
repellent response in Tsr-only cells, in words (Tsr): weak repellent responses
EC50 ([1]; Bacillus subtilis): > 1000 µM
Structure (SMILES): N[C@@H](CC(=O)O)C(=O)O [Aspartate]
repellent response in wild type, in words [2]: no obvious repellent response

EC50 [2, 3]: < 10 µM
response mediated by Tar, in words (Tar): attractant responses
response mediated by Tsr, in words (Tsr): attractant responses
EC50 ([1]; Bacillus subtilis): < 1 µM
Structure (SMILES): N[C@@H](CS)C(=O)O [Cysteine]
growth inhibition (E. coli): significant growth inhibition

response mediated by Tar, in words (Tar): attractant responses
repellent response in Tsr-only cells, in words (Tsr): weak repellent responses
EC50 ([1]; B. subtilis): > 1000 µM
Structure (SMILES): N[C@@H](CCC(=O)O)C(=O)O [Glutamate]
repellent response in wild type, in words [2]: no obvious repellent response

response mediated by Tar, in words (Tar): attractant responses
response mediated by Tsr, in words (Tsr): attractant responses
Structure (SMILES): NCC(=O)O [Glycine]

EC50 [2, 4]: 100 to 3000 µM
Structure (SMILES): CC(C)C[C@H](N)C(=O)O [Leucine]
repellent response in wild type, in words [2]: clear repellent responses
growth inhibition (E. coli): significant growth inhibition

EC50 [2, 3]: < 10 µM
level at which the response saturated (Tar; saturating concentration): ~20 % of the initial activity
response mediated by Tar, in words (Tar): attractant responses
response mediated by Tsr, in words (Tsr): attractant responses
Structure (SMILES): N[C@@H](CO)C(=O)O [Serine]
growth inhibition (E. coli): significant growth inhibition
